# Columns and labels:
# [1] = water solubility of neat and equilibrated powders; type: physicochemical; conditions: for water solubility: neat and solvent-equilibrated dry powders
# [2] = cited from earlier work
# [3] = in water, PBS (pH 7.4), SGF and SIF; no reference given; cited from earlier work
# MCF-7 = conditions: read-out: cell proliferation inhibitor IC50; MCF-7 ref 5; cited from earlier work
# snails = conditions: cited from earlier work
# parasitic proliferation = conditions: cited from earlier work
# hepatitis C virus = conditions: cited from earlier work
# [4] = apparent thermodynamic analysis: dissolution Gibbs free energy; type: physicochemical
# Outline: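 Excess solid was added to the pure solvent, vortexed and sonicated, then shaken for 24 h at 300 rpm at each temperature from 298.15 to 323.15 K. Samples were centrifuged for 20 min at 8000 rpm and 25 °C. Supernatant was diluted in MeOH/water 8:2 and read by absorbance at 330 nm against a 5–35 µg/mL calibration. Mole fraction solubility was the mean of triplicates. Dissolution thermodynamics came from Van't Hoff analysis.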
# MDA-MB-231 = conditions: human breast cancer cell lines (MDA-MB-231) ref 5; cited from earlier work
structure (smiles),measurement,setting,value
O=C(Nc1ccc([N+](=O)[O-])cc1Cl)c1cc(Cl)ccc1O [NCL-DMSO],water solubility,[1],18.082 ± 0.045 µg/mL
O=C(Nc1ccc([N+](=O)[O-])cc1Cl)c1cc(Cl)ccc1O [NCL-MeOH],water solubility,[1],16.261 ± 0.082 µg/mL
C[S+](C)[O-] [dimethyl sulfoxide],log P,[2],−1.35
CO [methanol],log P,[2],−0.69
"O=C(Nc1ccc([N+](=O)[O-])cc1Cl)c1cc(Cl)ccc1O [niclosamide, N-(2′-chloro-4′-nitrophenyl)-5-chlorosalicylamide]",aqueous solubility,[3],6 to 20 µg/mL
same,IC50,MCF-7,1060 nM
same,lethal concentration in snails,snails,0.3 mg/L
same,parasitic proliferation inhibitor MIC50,parasitic proliferation,200–250 nM/L
same,hepatitis C virus replication inhibitor,hepatitis C virus,0.16 µM/L
same,solubility,[1]; water,20.76 ± 0.099 µg/mL
same,"ΔdisG, dissolution Gibbs free energy","[4]; 1-butanol, 298.15 K",-2026.0 J/mol
same,"ΔdisG, dissolution Gibbs free energy","[4]; 1-butanol, 303.15 K",-2022.6 J/mol
same,"ΔdisG, dissolution Gibbs free energy","[4]; 1-butanol, 308.15 K",-2019.0 J/mol
same,"ΔdisG, dissolution Gibbs free energy","[4]; 1-butanol, 313.15 K",-2015.7 J/mol
same,"ΔdisG, dissolution Gibbs free energy","[4]; 1-butanol, 318.15 K",-2012.0 J/mol
same,"ΔdisG, dissolution Gibbs free energy","[4]; 1-butanol, 323.15 K",-2008.7 J/mol
same,"ΔdisG, dissolution Gibbs free energy","[4]; 2-propanol, 298.15 K",-394.7 J/mol
same,"ΔdisG, dissolution Gibbs free energy","[4]; 2-propanol, 303.15 K",-377.2 J/mol
same,"ΔdisG, dissolution Gibbs free energy","[4]; 2-propanol, 308.15 K",-359.7 J/mol
same,"ΔdisG, dissolution Gibbs free energy","[4]; 2-propanol, 313.15 K",-342.2 J/mol
same,"ΔdisG, dissolution Gibbs free energy","[4]; 2-propanol, 318.15 K",-324.8 J/mol
same,"ΔdisG, dissolution Gibbs free energy","[4]; 2-propanol, 323.15 K",-307.3 J/mol
same,"ΔdisG, dissolution Gibbs free energy","[4]; DMSO, 298.15 K",768.6 J/mol
same,"ΔdisG, dissolution Gibbs free energy","[4]; DMSO, 303.15 K",797.0 J/mol
same,"ΔdisG, dissolution Gibbs free energy","[4]; DMSO, 308.15 K",825.5 J/mol
same,"ΔdisG, dissolution Gibbs free energy","[4]; DMSO, 313.15 K",854.0 J/mol
same,"ΔdisG, dissolution Gibbs free energy","[4]; DMSO, 318.15 K",882.4 J/mol
same,"ΔdisG, dissolution Gibbs free energy","[4]; DMSO, 323.15 K",910.9 J/mol
same,"ΔdisG, dissolution Gibbs free energy","[4]; Ethanol, 298.15 K",1291.2 J/mol
same,"ΔdisG, dissolution Gibbs free energy","[4]; Ethanol, 303.15 K",1323.7 J/mol
same,"ΔdisG, dissolution Gibbs free energy","[4]; Ethanol, 308.15 K",1356.2 J/mol
same,"ΔdisG, dissolution Gibbs free energy","[4]; Ethanol, 313.15 K",1388.7 J/mol
same,"ΔdisG, dissolution Gibbs free energy","[4]; Ethanol, 318.15 K",1421.2 J/mol
same,"ΔdisG, dissolution Gibbs free energy","[4]; Ethanol, 323.15 K",1453.7 J/mol
same,"ΔdisG, dissolution Gibbs free energy","[4]; Methanol, 298.15 K",5761.0 J/mol
same,"ΔdisG, dissolution Gibbs free energy","[4]; Methanol, 303.15 K",5833.0 J/mol
same,"ΔdisG, dissolution Gibbs free energy","[4]; Methanol, 308.15 K",5905.0 J/mol
same,"ΔdisG, dissolution Gibbs free energy","[4]; Methanol, 313.15 K",5977.0 J/mol
same,"ΔdisG, dissolution Gibbs free energy","[4]; Methanol, 318.15 K",6049.0 J/mol
same,"ΔdisG, dissolution Gibbs free energy","[4]; Methanol, 323.15 K",6121.0 J/mol
same,"ΔdisG, dissolution Gibbs free energy","[4]; PEG-200, 298.15 K",-768.4 J/mol
same,"ΔdisG, dissolution Gibbs free energy","[4]; PEG-200, 303.15 K",-756.0 J/mol
same,"ΔdisG, dissolution Gibbs free energy","[4]; PEG-200, 308.15 K",-743.5 J/mol
same,"ΔdisG, dissolution Gibbs free energy","[4]; PEG-200, 313.15 K",-731.0 J/mol
same,"ΔdisG, dissolution Gibbs free energy","[4]; PEG-200, 318.15 K",-718.5 J/mol
same,"ΔdisG, dissolution Gibbs free energy","[4]; PEG-200, 323.15 K",-706.0 J/mol
same,"ΔdisG, dissolution Gibbs free energy","[4]; PEG-400, 298.15 K",-2092.5 J/mol
same,"ΔdisG, dissolution Gibbs free energy","[4]; PEG-400, 303.15 K",-2093.0 J/mol
same,"ΔdisG, dissolution Gibbs free energy","[4]; PEG-400, 308.15 K",-2093.6 J/mol
same,"ΔdisG, dissolution Gibbs free energy","[4]; PEG-400, 313.15 K",-2094.0 J/mol
same,"ΔdisG, dissolution Gibbs free energy","[4]; PEG-400, 318.15 K",-2094.8 J/mol
same,"ΔdisG, dissolution Gibbs free energy","[4]; PEG-400, 323.15 K",-2095.3 J/mol
same,"ΔdisG, dissolution Gibbs free energy","[4]; Water, 298.15 K",588.5 J/mol
same,"ΔdisG, dissolution Gibbs free energy","[4]; Water, 303.15 K",630.7 J/mol
same,"ΔdisG, dissolution Gibbs free energy","[4]; Water, 308.15 K",672.9 J/mol
same,"ΔdisG, dissolution Gibbs free energy","[4]; Water, 313.15 K",715.0 J/mol
same,"ΔdisG, dissolution Gibbs free energy","[4]; Water, 318.15 K",757.2 J/mol
same,"ΔdisG, dissolution Gibbs free energy","[4]; Water, 323.15 K",799.4 J/mol
same,"apoptosis inducer, concentration",MDA-MB-231,1–10 µM/L

# Source: publication PMC9477609 (Journal of Molecular Liquids, 2022)
